Values after ≈ are worked out from the molar mass of the structure shown. Read-outs that look alike come from different tables or passages of the source.
Legend:
[1] = Solubility screening of selected solvents; type: physicochemical
Outline: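 Solvent screen in 2-propanol, tetrahydrofuran, cyclohexane and toluene. Solubility of each test compound was determined in each neat solvent at room temperature and at 0 °C. Values are reported in mg/mL.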

[2] = in deionized water, cyclohexane, petroleum ether, and hexane; cited from earlier work
[3] = solvent cyclohexane, RT (25-30 °C)
[4] = tetrahydrofuran, 0 °C, organic solvent or mixture, thermodynamic from solid
[5] = tetrahydrofuran, organic solvent or mixture, thermodynamic from solid
[6] = toluene, 0 °C, organic solvent or mixture, thermodynamic from solid
[7] = toluene, organic solvent or mixture, thermodynamic from solid
[8] = solvent 2-propanol, RT (25-30 °C)

solubility ([1]; 2-propanol, 0 °C, organic solvent or mixture, thermodynamic from solid) [mg/mL] | solubility ([1]; 2-propanol, organic solvent or mixture, thermodynamic from solid) [mg/mL] | solubility ([1]; solvent cyclohexane, 0 °C) | solubility [1, 3] | solubility [1, 4] [mg/mL] | solubility [1, 5] [mg/mL] | solubility [1, 6] [mg/mL] | solubility [1, 7] [mg/mL] | solubility ([1]; solvent 2-propanol, 0 °C) | solubility [1, 8] | solubility ([1]; solvent tetrahydrofuran, 0 °C) [mg/mL] | solubility ([1]; solvent tetrahydrofuran, RT (25-30 °C)) [mg/mL] | solubility ([1]; solvent toluene, RT (25-30 °C)) [mg/mL] | SMILES | solubility [2]
25.4 (≈ 91.3 mM) | 46.5 (≈ 167 mM) | insoluble | insoluble | 105 (≈ 377 mM) | 170 (≈ 610 mM) | 42.9 (≈ 154 mM) | 44.3 (≈ 159 mM) | – | – | – | – | – | O=P(c1ccccc1)(c1ccccc1)c1ccccc1 [TPPO, Triphenylphosphine oxide] | almost insoluble
– | – | insoluble | insoluble | – | – | – | – | 13.3 mg/mL | 60.4 mg/mL | 61.0 | 157.5 | 23.2 | CC(C)OC(=O)NNC(=O)OC(C)C.O=P(c1ccccc1)(c1ccccc1)c1ccccc1 [TPPO-H2DIAD, triphenylphosphine oxide-1,2-isopropylhydrazine dicarboxylate] | –
– | – | insoluble | insoluble | 101 (≈ 277 mM) | 124 (≈ 342 mM) | 42.1 (≈ 116 mM) | 46.7 (≈ 128 mM) | insoluble | insoluble | – | – | – | CC(C)(C)OC(=O)N1C[C@@H](F)C[C@H]1CON1C(=O)c2ccccc2C1=O [compound-6, tert-Butyl (2S,4S)-2-{[(1,3-Dioxo-1,3-dihydro-2H-isoindol-2-yl)oxy]methyl}-4-fluoro-pyrrolidine-1-carboxylate] | –

Reference: publication PMC8173612 (ACS Omega, 2021)
